From ChEMBL document CHEMBL1932953, “New anthranilic acid based antagonists with high affinity and selectivity for the human cholecystokinin receptor 1 (hCCK1-R)” (J Med Chem, 2011)
Values belong to the compound of their own block, whether it stands above or below them. The source made the active and inactive calls. The calls are words filed in the database; no cut-off is given here.

Tests used:
[1] = Displacement of [125I]-BH-CCK8 from CCK2 receptor in Hartley guinea pig cerebral cortex after 120 hrs by gamma-counting; format: tissue-based, Cavia porcellus; settings: in the assay text read “after 120 mins” for “after 120 hrs”
Summary of the method: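 Cortical membranes (0.5 mg protein/ml) are incubated with 25 pM [125I]BH-CCK-8 for 120 min at 25 °C. The buffer is 10 mM Hepes, 118 mM NaCl, 4.7 mM KCl, 5 mM MgCl2, 1 mM EGTA, pH 6.5, with 0.2 mg/mL bacitracin. Samples are vacuum-filtered on GF/B and gamma-counted, with nonspecific binding defined with 1 μM CCK-8. IC50 comes from curve fitting, or ISB% is taken at the top concentration tested.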

[2] = biological target: T1, Cholecystokinin receptor type A (Rattus norvegicus, UniProt P30551); assay: Displacement of [125I]-BH-CCK8 from CCK1 receptor in Sprague-Dawley rat pancreatic acini after 120 hrs by gamma-counting; settings: in the assay text read “after 30 mins” for “after 120 hrs”
T1 sequence (P30551 whole entry): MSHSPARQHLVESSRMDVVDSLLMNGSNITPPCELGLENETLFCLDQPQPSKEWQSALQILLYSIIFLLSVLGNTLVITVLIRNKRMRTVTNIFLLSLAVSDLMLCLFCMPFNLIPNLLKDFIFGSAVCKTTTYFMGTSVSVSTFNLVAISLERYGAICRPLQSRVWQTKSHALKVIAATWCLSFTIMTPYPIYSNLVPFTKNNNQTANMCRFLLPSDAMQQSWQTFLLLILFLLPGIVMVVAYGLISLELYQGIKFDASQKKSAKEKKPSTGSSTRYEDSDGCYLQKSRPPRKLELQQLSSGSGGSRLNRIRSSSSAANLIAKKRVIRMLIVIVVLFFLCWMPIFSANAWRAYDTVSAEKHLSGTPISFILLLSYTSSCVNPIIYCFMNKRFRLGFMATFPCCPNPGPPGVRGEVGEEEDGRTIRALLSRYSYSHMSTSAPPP
Summary of the method: (§1)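 Rats fasted 18–24 h with free water. Acini isolated by enzymatic digestion are incubated with 25 pM [125I]BH-CCK-8 and competitors at 37 °C for 30 min in a shaking bath. Ice-cold Hepes-Ringer pH 7.4 is added, the tubes are centrifuged 5 min at 12500g, and pellet radioactivity is counted. IC50 comes from curve fitting, or ISB% is taken at the top concentration tested.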

[3] = biological target: T2, Cholecystokinin receptor type A (Homo sapiens, UniProt P32238); assay: Displacement of [125I]BH-(Thr,-Nle)-CCK-9 from human CCK1 receptor expressed in COS-7 cells after 60 mins by gamma counting; format: cell-based
T2 sequence (P32238 whole entry): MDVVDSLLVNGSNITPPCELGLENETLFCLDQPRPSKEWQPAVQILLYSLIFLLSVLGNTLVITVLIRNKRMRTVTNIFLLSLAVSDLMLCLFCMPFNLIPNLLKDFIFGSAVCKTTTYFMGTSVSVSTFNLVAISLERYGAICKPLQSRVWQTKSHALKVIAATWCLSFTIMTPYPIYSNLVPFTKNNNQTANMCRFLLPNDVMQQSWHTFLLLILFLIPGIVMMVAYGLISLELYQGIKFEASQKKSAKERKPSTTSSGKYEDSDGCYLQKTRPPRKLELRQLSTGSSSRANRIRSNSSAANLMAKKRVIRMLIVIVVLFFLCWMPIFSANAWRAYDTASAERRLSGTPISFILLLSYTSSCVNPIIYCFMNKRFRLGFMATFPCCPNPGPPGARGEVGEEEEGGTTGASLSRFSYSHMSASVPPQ

[4] = biological target: T3, Gastrin/cholecystokinin type B receptor (Homo sapiens, UniProt P32239); assay: Displacement of [125I]BH-(Thr,-Nle)-CCK-9 from human CCK2 receptor expressed in COS-7 cells after 60 mins by gamma counting; format: cell-based
T3 sequence (P32239 whole entry): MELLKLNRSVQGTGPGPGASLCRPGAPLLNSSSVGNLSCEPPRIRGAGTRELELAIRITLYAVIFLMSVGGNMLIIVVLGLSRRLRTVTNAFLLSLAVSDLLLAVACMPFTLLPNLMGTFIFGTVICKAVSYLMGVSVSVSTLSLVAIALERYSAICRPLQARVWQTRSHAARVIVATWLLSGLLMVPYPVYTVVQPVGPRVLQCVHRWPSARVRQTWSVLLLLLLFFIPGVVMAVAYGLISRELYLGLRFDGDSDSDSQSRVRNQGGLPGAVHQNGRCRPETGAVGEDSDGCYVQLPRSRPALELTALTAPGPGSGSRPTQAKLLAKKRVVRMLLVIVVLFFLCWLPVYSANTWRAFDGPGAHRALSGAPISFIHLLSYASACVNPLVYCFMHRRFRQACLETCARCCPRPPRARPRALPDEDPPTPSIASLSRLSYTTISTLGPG

[5] = Antagonist activity at CCK1 receptor in Hartley guinea pig gall bladder assessed as inhibition of CCK8-induced contraction; format: functional, tissue-based, Cavia porcellus
Summary of the method: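 Circular smooth-muscle strips (about 3 mm × 15 mm) in Krebs–Henseleit at 32 °C, gassed 95% O2/5% CO2, resting tension 0.5 g, isometric recording. After 60 min equilibration with washes every 15 min, antagonist or vehicle is given 5 min before a submaximal (70–80%) CCK-8 concentration. Response is % inhibition of contraction, and IC50 comes from the regression line.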

[6] = biological target: T4, Cholecystokinin receptor type A (Homo sapiens) (UniProt P32238); assay: Antagonist activity at human CCK1 receptor expressed in COS7 cells assessed as inhibition of (Thr,Nle)-CCK9-induced inositol phosphate production using myo-2-[3H]inositol after 60 mins by scintillation counting; format: functional, cell-based; settings: COS-7
T4 sequence (whole entry): T2 sequence (P32238 whole entry)
Summary of the method: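 COS-7 cells transiently transfected (DEAE-dextran) with receptor cDNA are labelled overnight with 2 μCi/ml myo-2-[3H]inositol. They are preincubated 30 min in DMEM with 20 mM LiCl at 37 °C, then incubated 60 min at 37 °C in PI buffer pH 7.45 with ligands at various concentrations. Inositol phosphates are separated on Dowex AG 1-X8 formate columns and counted by β scintillation.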

[7] = biological target: T2, Cholecystokinin receptor type A; assay: Displacement of [3H]-SR-27897 from wild type human CCK1 receptor expressed in COS7 cells after 60 mins […]; format: cell-based, COS-7
Summary of the method: (§2)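 Wild-type or mutant receptor cDNA in pRFE-Neo (2 μg/plate) was transiently transfected into COS-7 cells by modified DEAE-dextran, and cells were replated 24 h later. After about 24 h more, cells were incubated 60 min at 37 °C in DMEM with 0.1% BSA, 1.83 nM [3H]SR-27,897 and competitors. Cells were washed in cold PBS with 2% BSA, lysed in 0.1 N NaOH, and counted by scintillation. Values are mean ± SEM, at least three experiments in duplicate.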

[8] = biological target: Cholecystokinin receptor type A (Homo sapiens, UniProt P32238, W39A); assay: Displacement of [3H]-SR-27897 from human CCK1 W39A mutant receptor expressed in COS7 cells after 60 mins […]; format: cell-based, COS-7; summary of the method: as §2
Cholecystokinin receptor type A (Homo sapiens, UniProt P32238, W39A), sequence (P32238 whole entry W39A): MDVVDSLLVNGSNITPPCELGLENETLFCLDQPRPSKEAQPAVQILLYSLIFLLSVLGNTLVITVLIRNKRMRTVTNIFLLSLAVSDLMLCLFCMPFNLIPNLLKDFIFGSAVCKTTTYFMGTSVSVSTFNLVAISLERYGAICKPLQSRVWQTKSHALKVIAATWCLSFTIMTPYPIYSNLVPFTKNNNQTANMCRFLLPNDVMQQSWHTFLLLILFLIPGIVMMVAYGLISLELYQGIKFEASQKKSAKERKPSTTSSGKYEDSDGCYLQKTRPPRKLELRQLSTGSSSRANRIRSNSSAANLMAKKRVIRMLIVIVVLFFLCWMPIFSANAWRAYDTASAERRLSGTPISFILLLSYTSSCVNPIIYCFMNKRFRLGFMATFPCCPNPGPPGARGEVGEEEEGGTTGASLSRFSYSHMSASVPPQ

[9] = biological target: Cholecystokinin receptor type A (Homo sapiens, UniProt P32238, F107A); assay: Displacement of [3H]-SR-27897 from human CCK1 F107A mutant receptor expressed in COS7 cells after 60 mins […]; format: cell-based, COS-7; summary of the method: as §2
Cholecystokinin receptor type A (Homo sapiens, UniProt P32238, F107A), sequence (P32238 whole entry F107A): as the sequence (P32238 whole entry W39A) above, with A39W, F107A counted along it

[10] = biological target: Cholecystokinin receptor type A (Homo sapiens, UniProt P32238, M195A); assay: Displacement of [3H]-SR-27897 from human CCK1 M195A mutant receptor expressed in COS7 cells after 60 mins […]; format: cell-based, COS-7; summary of the method: as §2
Cholecystokinin receptor type A (Homo sapiens, UniProt P32238, M195A), sequence (P32238 whole entry M195A): as the sequence (P32238 whole entry W39A) above, with A39W, M195A counted along it

[11] = biological target: Cholecystokinin receptor type A (Homo sapiens, UniProt P32238, R197A); assay: Displacement of [3H]-SR-27897 from human CCK1 R197A mutant receptor expressed in COS7 cells after 60 mins […]; format: cell-based, COS-7; summary of the method: as §2
Cholecystokinin receptor type A (Homo sapiens, UniProt P32238, R197A), sequence (P32238 whole entry R197A): as the sequence (P32238 whole entry W39A) above, with A39W, R197A counted along it

[12] = biological target: Cholecystokinin receptor type A (Homo sapiens, UniProt P32238, R336A); assay: Displacement of [3H]-SR-27897 from human CCK1 R336A mutant receptor expressed in COS7 cells after 60 mins […]; format: cell-based, COS-7; summary of the method: as §2
Cholecystokinin receptor type A (Homo sapiens, UniProt P32238, R336A), sequence (P32238 whole entry R336A): as the sequence (P32238 whole entry W39A) above, with A39W, R336A counted along it

[13] = biological target: Cholecystokinin receptor type A (Homo sapiens, UniProt P32238, F330A); assay: Displacement of [3H]-SR-27897 from human CCK1 F330A mutant receptor expressed in COS7 cells after 60 mins […]; format: cell-based, COS-7; summary of the method: as §2
Cholecystokinin receptor type A (Homo sapiens, UniProt P32238, F330A), sequence (P32238 whole entry F330A): as the sequence (P32238 whole entry W39A) above, with A39W, F330A counted along it

[14] = biological target: Cholecystokinin receptor type A (Homo sapiens, UniProt P32238, I352A); assay: Displacement of [3H]-SR-27897 from human CCK1 I352A mutant receptor expressed in COS7 cells after 60 mins […]; format: cell-based, COS-7; summary of the method: as §2
Cholecystokinin receptor type A (Homo sapiens, UniProt P32238, I352A), sequence (P32238 whole entry I352A): as the sequence (P32238 whole entry W39A) above, with A39W, I352A counted along it

[15] = biological target: T2, Cholecystokinin receptor type A; assay: Displacement of [125I]-BH-JMV-179 from wild type human CCK1 receptor expressed in COS7 cells after 60 mins by gamma counting; format: cell-based, COS-7
Summary of the method: (§3)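 Transiently transfected COS-7 cells (DMEM, 5% FCS, 37 °C, 5% CO2) were given 2 μg/plate pRFE-Neo vector carrying wild-type or mutant receptor cDNA by modified DEAE-dextran, then replated after 24 h. About 24 h later, cells were washed (PBS pH 6.95, 0.1% BSA) and incubated 60 min at 37 °C with 71 pM 125I-BH-(Thr,Nle)CCK-9 ± competitors. After cold washes, cells were lysed in 0.1 N NaOH and gamma-counted.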

[16] = biological target: Cholecystokinin receptor type A (Homo sapiens, UniProt P32238, N333A); assay: Displacement of [125I]-BH-JMV-179 from human CCK1 receptor N333A mutant expressed in COS7 cells after 60 mins by gamma counting; format: cell-based, COS-7; summary of the method: as §3
Cholecystokinin receptor type A (Homo sapiens, UniProt P32238, N333A), sequence (P32238 whole entry N333A): as the sequence (P32238 whole entry W39A) above, with A39W, N333A counted along it

Cavia porcellus [17] = assay: Inhibition of CCK8-induced gall bladder contraction in iv dosed Hartley guinea pig administered 2 mins before CCK8 challenge; format: functional; settings: read-out: ID50 (the source's name)
Summary of the method: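 Male Hartley guinea pigs (400–450 g) are fasted 48 h and anaesthetised with urethane 1.5 g/kg ip. Jugular vein and trachea are cannulated. Test agents are given iv at different doses 2 min before CCK-8 10 ng/kg iv. The read-out is % reduction of contraction area, and […] comes from the regression of inhibition against log dose.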

[18] = Apparent selectivity index, ratio of IC50 for CCK2 receptor in Hartley guinea pig cerebral cortex to IC50 for CCK1 receptor in Sprague-Dawley rat pancreatic acini; format: tissue-based
Homo sapiens = species: Homo sapiens; assay: Apparent selectivity index, ratio of Ki for human CCK2 receptor to Ki for human CCK1 receptor
[19] = biological target: T5, Cholecystokinin receptor type A (Rattus norvegicus) (UniProt P30551); assay: Displacement of [125I]-BH-CCK8 from CCK1 receptor in Sprague-Dawley rat pancreatic acini at 3 uM after 120 hrs by gamma-counting; settings: in the assay text read “after 30 mins” for “after 120 hrs”; summary of the method: as §1
T5 sequence (whole entry): T1 sequence (P30551 whole entry)

[20] = biological target: T5, Cholecystokinin receptor type A (Rattus norvegicus); assay: Displacement of [125I]-BH-CCK8 from CCK1 receptor in Sprague-Dawley rat pancreatic acini at 10 uM after 120 hrs by gamma-counting; settings: in the assay text read “after 30 mins” for “after 120 hrs”; summary of the method: as §1
Cavia porcellus [21] = species: Cavia porcellus; assay: Displacement of [125I]-BH-CCK8 from CCK2 receptor in Hartley guinea pig cerebral cortex at 30 uM […] by gamma-counting; format: tissue-based

IC50 ([1]; read-out: IC50): 7.9 µM
IC50 [2]: 313 nM
Ki [3]: 973 nM
Ki [4]: 1 µM
IC50 [5]: 420 nM
inhibition [6]: Active
Compound: O=C(Nc1ccccc1C(=O)N[C@@H](CCc1ccccc1)C(=O)O)c1cc2ccccc2[nH]1

IC50 ([1]; read-out: IC50): 3.8 µM
IC50 [2]: 9.5 nM
Ki [3]: 2.3 nM
Ki [4]: 1 µM
IC50 [5]: 43.9 nM
inhibition [6]: Active
Ki [7]: 5.8 nM
Ki [8]: 3.7 nM
Ki [9]: 3.8 nM
Ki [10]: 7.6 nM
Ki [11]: 19.6 nM
Ki [12]: 522 nM
Ki [13]: 4.9 nM
Ki [14]: 39.1 nM
Ki [15]: 0.32 nM
Ki [16]: 5 nM
Compound: O=C(Nc1ccccc1C(=O)N[C@H](CCc1ccccc1)C(=O)O)c1cc2ccccc2[nH]1
ED50 (Cavia porcellus [17]): 0.35 µmol/kg

IC50 [2]: 317 nM
Compound: O=C(Nc1ccccc1C(=O)NC(C(=O)O)c1ccccc1)c1cc2ccccc2[nH]1 (racemic)

IC50 ([1]; read-out: IC50): 5.1 µM
IC50 [2]: 15.7 nM
Ratio IC50 [18]: 324
Ki [3]: 3.9 nM
Ki [4]: 15.3 µM
Ratio Ki (Homo sapiens): 3900
IC50 [5]: 48.9 nM
inhibition [6]: Active
Compound: O=C(Nc1ccccc1C(=O)NC(CCc1ccccc1)C(=O)O)c1cc2ccccc2[nH]1 (racemic)

IC50 ([1]; read-out: IC50): 0.6 µM
IC50 [2]: 107 nM
Ratio IC50 [18]: 6
Compound: O=C(Nc1ccccc1C(=O)NC(CCCc1ccccc1)C(=O)O)c1cc2ccccc2[nH]1 (racemic)

IC50 [1]: Not Active
inhibition [19]: 24%
Compound: CCOC(=O)C(CCc1ccccc1)NC(=O)c1ccccc1NC(=O)c1cc2ccccc2[nH]1 (racemic)

IC50 [1]: Not Active
inhibition [20]: 36%
Compound: CC(CCc1ccccc1)NC(=O)c1ccccc1NC(=O)c1cc2ccccc2[nH]1 (racemic)

IC50 [2]: 419 nM
inhibition (Cavia porcellus [21]): 37%
Compound: O=C(Nc1ccccc1C(=O)NC(CCc1ccccc1)C(=O)NO)c1cc2ccccc2[nH]1 (racemic)

IC50 ([1]; read-out: IC50): 6.2 µM
IC50 [2]: 717 nM
Ratio IC50 [18]: 8
Compound: O=C(Nc1ccccc1NC(=O)C(CCc1ccccc1)C(=O)O)c1cc2ccccc2[nH]1 (racemic)

IC50 ([1]; read-out: IC50): 16.4 µM
Ratio IC50 [18]: 83
Ki [3]: 59.8 nM
Ki [4]: 22 µM
Ratio Ki (Homo sapiens): 368
Compound: O=C(Nc1ccccc1C(=O)NC(Cc1ccccc1)C(=O)O)c1cc2ccccc2[nH]1 (racemic)

inhibition [19]: inactive
Compound: NC(=O)C(CCc1ccccc1)NC(=O)c1ccccc1NC(=O)c1cc2ccccc2[nH]1 (racemic)

inhibition [20]: 39%
Compound: O=C(Nc1ccccc1C(=O)NC(CCCCc1ccccc1)C(=O)O)c1cc2ccccc2[nH]1 (racemic)
